# Results from different studies.
# Compare with care: the assays were run in different laboratories.
# Target: Serine/threonine-protein kinase 10 (STK10, Homo sapiens, UniProt O94804)
read-out,action,method,concentration,endpoint,result,Structure (SMILES)
binding,,competition with immobilised ligand,1 µM,remaining binding,21%,Cc1ccc(NC(=O)c2ccnc(C(F)(F)F)c2)cc1-c1cc(OCCO)nc(N2CCOCC2)c1
binding,,,1 µM,remaining binding,100%,COc1ccc2oc(-c3ccc4nc(N)oc4c3)c/c(=N\c3ccccc3NC(=O)CCN)c2c1
enzyme activity,inhibitor,,1 µM,inhibition,0%,C=CC(=O)N1CCC([C@@H]2CCNc3c(C(N)=O)c(-c4ccc(Oc5ccccc5)cc4)nn32)CC1
binding,,competition with immobilised ligand,0.5 µM,remaining binding,99%,CCCCC(=O)Nc1ccc(-c2ccc3ncn(CCC)c(=O)c3c2)cn1
binding,,competition with immobilised ligand,1 µM,remaining binding,0.4%,CN1CCN(C(=O)c2ccc(NC(=O)Nc3ccc(N(C)c4ccnc(Nc5ccc(CS(C)(=O)=O)cc5)n4)cc3)cc2)CC1
enzyme activity,inhibitor,,1 µM,inhibition,46%,C=CC(=O)N1CCC[C@@H](n2nc(-c3ccc(Oc4ccccc4)cc3)c3c(N)ncnc32)C1
cell-free assay,,,0.1 µM,remaining signal,89%,C1=C/COCc2cc(ccc2OCCN2CCCC2)Nc2nccc(n2)-c2cccc(c2)COC/1
enzyme activity,inhibitor,,0.2 µM,inhibition,36.5%,C#Cc1cc(-c2cc(Nc3nc(N[C@@H](C)c4ccc(F)cn4)ncc3Cl)n[nH]2)ccc1C=O
